Converted amounts (≈) assume the structure as drawn. Like-named read-outs stand apart in the source and are kept apart here. Marks after values point to notes of the source that are not given here.
Experiments:
[1] = In vitro antioxidation activity; conditions: DPPH assay, mean of three replicates; for EC50 (antioxidation activity), crude and partitioned extracts: Table 1 experiment
Procedure, shortened: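 Five concentrations of test compound or extract were prepared in DMSO. Each was mixed with 0.15 mM DPPH in methanol and held at 25 °C for 30 min, then A517 was read. Ascorbic acid served as reference standard. Antioxidation (%) = [(A control − A sample)/A control] × 100. EC50 came from linear and nonlinear regression of % activity against concentration. Triplicates were used.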

human tyrosinase = conditions: ref An et al., 2010, cited from earlier work

| SMILES | EC50 (antioxidation activity), crude and partitioned extracts [1] | EC50 (antioxidation activity), crude and partitioned extracts ([1]; listed as ascorbic acid) | EC50 value of pooled fractions after SG60CC ([1]; nonlinear regression, Table 4 experiment) | Type of inhibition of human tyrosinase (human tyrosinase; for L-DOPA) | Type of inhibition of human tyrosinase (human tyrosinase; for tyrosine) |
| --- | --- | --- | --- | --- | --- |
| O=C1O[C@H]([C@@H](O)CO)C(O)=C1O [Ascorbic acid, ascorbic acid] | 89.82^a μg/mL | 89.8 µg/mL (≈ 510 µM) | 71.5^a μg/mL |  |  |
| O=C(O)/C=C/c1ccc(O)cc1 [p-coumaric acid] |  |  |  | competitive | mixed type |

Source: article PMC7090343 (Heliyon, 2020)
